Experimental findings from ChEMBL document CHEMBL2311525, “Design, synthesis, and pharmacological properties of new heteroarylpyridine/heteroarylpyrimidine derivatives as CB(2) cannabinoid receptor partial agonists” (J Med Chem, 2013) are described below.

For experiment [1], the target named is T1, Cannabinoid receptor 2 (Homo sapiens, UniProt P34972). Description: Displacement of [3H]CP-55,940 from human recombinant CB2 receptor expressed in CHO cell membranes at 1 to 10000 nM after 60 mins by scintillation counting analysis. The procedure, abridged:
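Membranes from CHO cells expressing hCB2, spun at 100000g, in 50 mM Tris-HCl with 0.5% BSA, 5 mM MgCl2 and 1 mM EDTA, pH 7.4. Incubated with 0.5 nM [3H]CP-55,940 and compound at 1 nM–10 μM for 60 min at 30 °C. Filtered on GF/C and counted. Ki by Cheng–Prusoff, n = 4.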
In general terms: Loss of bound radioactivity is the signal in a displacement assay; it reports binding, not function.

The target in experiment [2] is T2, Cannabinoid receptor 1 (Homo sapiens, UniProt P21554). Description: Displacement of [3H]CP-55,940 from human recombinant CB1 receptor expressed in CHO cell membranes at 1 to 10000 nM after 90 mins by scintillation counting analysis. The procedure, abridged:
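Membranes from CHO cells expressing hCB1, spun at 100000g, in 50 mM Tris-HCl with 0.5% BSA, 5 mM MgCl2 and 2.5 mM EDTA, pH 7.4. Incubated with 0.5 nM [3H]CP-55,940 and compound at 1 nM–10 μM for 90 min at 30 °C. Filtered on GF/C and counted. Ki by Cheng–Prusoff, n = 4.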

Experiment [3] has as its target T3, Cannabinoid receptor 2 (Rattus norvegicus) (UniProt Q9QZN9).
T3 sequence (whole entry): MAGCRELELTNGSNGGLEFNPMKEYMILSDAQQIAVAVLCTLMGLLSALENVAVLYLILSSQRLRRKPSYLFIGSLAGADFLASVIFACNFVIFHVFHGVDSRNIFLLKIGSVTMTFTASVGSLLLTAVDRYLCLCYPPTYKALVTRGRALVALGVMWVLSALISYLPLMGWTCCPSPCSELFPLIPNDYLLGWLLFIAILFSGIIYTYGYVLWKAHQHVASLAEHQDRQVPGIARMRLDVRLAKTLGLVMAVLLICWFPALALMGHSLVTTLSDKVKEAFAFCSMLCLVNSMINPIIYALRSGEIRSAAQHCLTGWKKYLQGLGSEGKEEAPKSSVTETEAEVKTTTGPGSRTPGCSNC
Description: Displacement of [3H]CP-55,940 from Sprague-Dawley rat spleen CB2 receptor at 1 to 10000 nM by scintillation counting analysis. The procedure, abridged: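 Male Sprague-Dawley rat spleen membranes, prepared by spinning at 2000g and then 40000g, in 50 mM Tris-HCl with 1 mM EDTA, 3 mM MgCl2 and 0.5% fatty-acid-free BSA, pH 7.4. Incubated with 0.5 nM [3H]CP-55,940, 80 μg protein/100 μL and test compound at 1 nM–10 μM. Filtered on GF/C. Ki by Cheng–Prusoff, n = 4.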

Experiment [4] deals with Cannabinoid receptor 1 (Rattus norvegicus) (UniProt P20272). Description: Displacement of [3H]CP-55,940 from Sprague-Dawley rat brain CB1 receptor at 1 to 10000 nM by scintillation counting analysis. The procedure, abridged: (§1)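 Male Sprague-Dawley rat brain membranes, prepared by spinning at 2000g and then 40000g, in 50 mM Tris-HCl with 1 mM EDTA, 3 mM MgCl2 and 0.5% fatty-acid-free BSA, pH 7.4. Incubated with 1.0 nM [3H]CP-55,940, 40 μg protein/100 μL and test compound at 1 nM–10 μM. Filtered on GF/C. Ki by Cheng–Prusoff, n = 4.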

Experiment [5] deals with T1, Cannabinoid receptor 2. The experiment is described as follows: Displacement of [3H]CP-55,940 from human recombinant CB2 receptor expressed in CHO cell membranes after 60 mins by scintillation counting analysis.
In experiment [6] the target is T4, Cannabinoid receptor 2 (Rattus norvegicus, UniProt Q9QZN9).
T4 sequence (Q9QZN9 whole entry): T3 sequence (whole entry)
The experiment is described as follows: Displacement of [3H]CP-55,940 from Sprague-Dawley rat spleen CB2 receptor by scintillation counting analysis. The procedure, abridged:
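Male Sprague-Dawley rat spleen membranes, prepared by spinning at 2000g and then 40000g, in 50 mM Tris-HCl with 1 mM EDTA, 3 mM MgCl2 and 0.5% fatty-acid-free BSA, pH 7.4. Filtered on GF/C.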

In experiment [7] the target is T2, Cannabinoid receptor 1. The experiment is described as follows: Displacement of [3H]CP-55,940 from human recombinant CB1 receptor expressed in CHO cell membranes after 90 mins by scintillation counting analysis.
Experiment [8] has as its target Cannabinoid receptor 1 (Rattus norvegicus, UniProt P20272). Description: Displacement of [3H]CP-55,940 from Sprague-Dawley rat brain CB1 receptor by scintillation counting analysis. The procedure, abridged: as §1
Experiment [9] is filed under the species Homo sapiens. The experiment is described as follows: Selectivity index, ratio of Ki for human recombinant CB1 receptor to Ki for human recombinant CB2 receptor.
Experiment [10] has as its target T1, Cannabinoid receptor 2. Description: Agonist activity at human CB2 receptor expressed in CHO cells assessed as forskolin-stimulated [3H]cyclic-AMP accumulation by scintillation counting analysis relative to WIN 55,212-2. It is filed as functional, cell-based. The procedure, abridged: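 CHO cells stably expressing human CB2, 1 × 10^6 cells/assay, in buffered saline (10 mM MgCl2, 5 mM glucose, 5 mM HEPES, pH 7.4, 37 °C) with 0.5 mM Ro 20-1724. Preincubated 10 min at 37 °C, then tested with 1 μM forskolin. Stopped with cold 6% TCA and ether-extracted. cAMP read by [3H]cAMP competition binding to beef adrenal binding protein with charcoal separation.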

Experiment [11] has as its target T1, Cannabinoid receptor 2. Description: Agonist activity at human CB2 receptor expressed in CHO cells assessed as forskolin-stimulated [3H]cyclic-AMP accumulation by scintillation counting analysis. The format is functional, cell-based.
The species named for experiment [12] is Homo sapiens. The experiment is described as follows: Selectivity ratio of Ki for CB1 receptor (unknown origin) to Ki for CB2 receptor (unknown origin).

T2 sequence (P21554 whole entry): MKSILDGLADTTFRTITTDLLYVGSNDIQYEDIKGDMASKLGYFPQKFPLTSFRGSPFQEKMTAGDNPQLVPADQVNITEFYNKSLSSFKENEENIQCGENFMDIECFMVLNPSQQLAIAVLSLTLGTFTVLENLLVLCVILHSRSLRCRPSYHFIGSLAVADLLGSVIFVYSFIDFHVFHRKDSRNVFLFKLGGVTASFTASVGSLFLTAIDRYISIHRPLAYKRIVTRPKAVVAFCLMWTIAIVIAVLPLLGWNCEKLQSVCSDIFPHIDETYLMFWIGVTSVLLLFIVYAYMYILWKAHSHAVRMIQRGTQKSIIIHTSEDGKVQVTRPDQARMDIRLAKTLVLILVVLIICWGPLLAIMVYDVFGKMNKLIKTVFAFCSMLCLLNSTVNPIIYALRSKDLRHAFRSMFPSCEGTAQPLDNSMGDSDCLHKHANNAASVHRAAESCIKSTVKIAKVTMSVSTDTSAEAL
Sequence of Cannabinoid receptor 1 (Rattus norvegicus, UniProt P20272) (P20272 whole entry): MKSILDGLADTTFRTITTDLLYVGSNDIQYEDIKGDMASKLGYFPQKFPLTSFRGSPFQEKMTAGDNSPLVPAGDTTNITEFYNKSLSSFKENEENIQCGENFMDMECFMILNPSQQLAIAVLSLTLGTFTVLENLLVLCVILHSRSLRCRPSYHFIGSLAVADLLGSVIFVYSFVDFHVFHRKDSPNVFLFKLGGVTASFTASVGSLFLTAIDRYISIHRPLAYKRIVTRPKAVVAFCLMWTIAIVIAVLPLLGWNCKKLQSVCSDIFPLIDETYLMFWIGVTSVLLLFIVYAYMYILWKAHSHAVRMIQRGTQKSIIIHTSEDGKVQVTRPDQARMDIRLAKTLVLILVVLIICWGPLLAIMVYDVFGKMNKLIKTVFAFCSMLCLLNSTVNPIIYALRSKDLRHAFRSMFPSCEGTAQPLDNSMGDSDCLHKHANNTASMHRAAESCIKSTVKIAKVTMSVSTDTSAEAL
Sequence of Cannabinoid receptor 1 (Rattus norvegicus) (P20272 whole entry): as above
T1 sequence (P34972 whole entry): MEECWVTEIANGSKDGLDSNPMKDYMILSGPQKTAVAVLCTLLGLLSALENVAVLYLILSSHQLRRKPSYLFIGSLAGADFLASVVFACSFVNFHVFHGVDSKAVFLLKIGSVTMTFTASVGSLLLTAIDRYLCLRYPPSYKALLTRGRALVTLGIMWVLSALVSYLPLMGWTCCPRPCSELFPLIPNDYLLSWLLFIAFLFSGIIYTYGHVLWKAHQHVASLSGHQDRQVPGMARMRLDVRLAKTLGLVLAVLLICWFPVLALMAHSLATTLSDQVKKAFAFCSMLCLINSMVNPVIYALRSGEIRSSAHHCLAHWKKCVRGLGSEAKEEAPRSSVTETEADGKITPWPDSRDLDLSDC

The inhibition is the share of the control response that was lost under treatment. Usually Ki stands for the equilibrium dissociation constant of an inhibitor or competing ligand from its target. For `CCOCCn1cc(C(=O)NC2CCCCC2)c(=O)c2c(C)nn(C)c21`, the inhibition in experiment [1] came to 1%; in [2], 14%; in experiment [3], 1%; in experiment [4], 10%. The Ki in experiment [5], in experiment [6], in [7] and in experiment [8] was over 10 µM each time.

For `CCCCCn1cc(C(=O)NC2CCCCCC2)c(=O)c2c(-c3ccc(Cl)cc3)nn(C)c21`, the inhibition in experiment [2] turned out to be 17%; in [4] it was 12%. The Ratio Ki in experiment [9] was over 3.5. The Ki in [5] was 2.83 µM; in experiment [6], 4.05 µM; in [7] it was over 10 µM; in experiment [8], over 10 µM.

Regarding `CCCCCn1cc(C(=O)NC2CCCCC2)c(=O)c2c(-c3ccccc3)nn(C)c21`, the inhibition in [1] came out at 1%; in [2], 23%; in experiment [3], 1%; in experiment [4] it was 18%. Moreover, the inhibitory constant (Ki) in experiment [5], in [6], in experiment [7] and in [8] was over 10 µM each time.

As to `CCCCCn1cc(C(=O)NC2CCCCCC2)c(=O)c2c(-c3ccccc3)nn(C)c21`, the inhibition in [1], in experiment [2], in [3] and in [4] was 1% each time. Also, the inhibition constant (Ki) in experiment [5], in [6], in experiment [7] and in [8] was over 10 µM in each case.

Consider `CCCCCn1cc(C(=O)Nc2ccc(F)cc2)c(=O)c2c(C)nn(C)c21`, for which the inhibition was 37% in [1], 44% in experiment [2], 27% in experiment [3] and 48% in experiment [4]. Further, the Ki in [5], in experiment [6], in experiment [7] and in experiment [8] was over 10 µM throughout.

`Cc1nn(C)c2c1c(=O)c(C(=O)NC1CCCCC1)cn2CCCCC#N`: the inhibition came out at 11% in experiment [1], 28% in experiment [2], 5% in [3] and 25% in experiment [4]. Besides, the inhibition constant (Ki) in experiment [5], in experiment [6], in [7] and in [8] was over 10 µM each time.

For `Cc1ccc(Cn2cc(C(=O)NC3CCCCC3)c(=O)c3c(C)nn(C)c32)cc1`, the inhibition in experiment [1] was 33%; in experiment [2] it was 35%; in experiment [3] it was 29%; in [4], 38%. For the same compound, the inhibition constant Ki in experiment [5], in experiment [6], in experiment [7] and in [8] was over 10 µM in each case.

For the compound `Cc1nn(C)c2c1c(=O)c(C(=O)NC1CCCCC1)cn2CCN1CCOCC1`, the inhibition in experiment [1] turned out to be 36%; in experiment [2] it was 16%; in experiment [3], 32%; in experiment [4], 13%. Besides, the Ki in experiment [5], in [6], in [7] and in [8] was over 10 µM in each case.

As usually defined, the Emax is the size of the effect at its maximum, as opposed to the concentration needed. One may read the EC50 as the midpoint of the concentration-response curve. As for `C=CCn1cc(C(=O)NC2CCCCC2)c(=O)c2c(C)nn(C)c21`, the Emax in experiment [10] amounted to 58%. In experiment [11], the 50% effective concentration (EC50) was 0.587 µM. Further, the inhibition worked out at 42% in experiment [1], 34% in [2], 46% in experiment [3] and 27% in experiment [4]. In addition, the inhibition constant (Ki) in experiment [5], in experiment [6], in experiment [7] and in experiment [8] was over 10 µM throughout.

As for `CCCCCn1cc(C(=O)Nc2ccc(OC)cc2)c(=O)c2c(C)nn(C)c21`, the inhibition in experiment [1] amounted to 33%; in [2] it was 38%; in experiment [3], 24%; in experiment [4], 46%. In addition, the inhibition constant (Ki) in experiment [5], in experiment [6], in experiment [7] and in experiment [8] was over 10 µM throughout.

`CCCCCn1cc(C(=O)NC2CCCCC2)c(=O)c2c(C(C)(C)C)nn(C)c21`: the values for the inhibition in experiment [2] and in experiment [4] were 23% and 19%, respectively. Also, the Ratio Ki in experiment [9] is over 2.8. Further, the Ki was 3.53 µM in experiment [5], 4.03 µM in experiment [6], over 10 µM in experiment [7] and over 10 µM in [8].

Turning to `CCCCCCC(C)(C)c1cc(OC)c([C@@H]2C=C(CO)[C@H]3C[C@@H]2C3(C)C)c(OC)c1`, the Ratio Ki in experiment [12] was 400.

On to `CCCCCn1cc(C(=O)NCc2ccccc2)c(=O)c2c(C)nn(C)c21`, for which the results for the inhibition in experiment [2] and in [4] were 38% and 42%, respectively. The Ratio Ki in experiment [9] is over 2.7. The Ki in experiment [5] was 3.65 µM; in [6] it was 4.52 µM; in experiment [7] it was over 10 µM; in experiment [8], over 10 µM.

As for `CCCCCn1cc(C(=O)NC2CCCCC2)c(=O)c2c(-c3ccc(Cl)cc3)nn(C)c21`, the inhibition was determined as 22% in experiment [2] and 15% in experiment [4]. Further, the Ratio Ki in experiment [9] is over 2.8. Moreover, the Ki in experiment [5] was 3.62 µM; in experiment [6], 5.02 µM; in [7], over 10 µM; in [8], over 10 µM.

Regarding `CCCCCn1cc(C(=O)NC23CC4CC(CC(C4)C2)C3)c(=O)c2c(C)c(C)sc21`, the Emax in experiment [10] was -178%. Besides, in [11], the concentration for a half-maximal effect (EC50) is 0.034 µM. Further, the Ratio Ki in experiment [9] is 15.9. The inhibitory constant (Ki) stood at 0.00327 µM in experiment [5], 0.00426 µM in experiment [6], 0.043 µM in experiment [7] and 0.052 µM in experiment [8].

Regarding `CCCCCn1cc(C(=O)NC2CCCCC2)c(=O)c2c(C)csc21`, the Emax in experiment [10] was -64%. Also, the EC50 in experiment [11] amounted to 0.107 µM. In experiment [9], the Ratio Ki was 7.2. For the same compound, the inhibitory constant (Ki) in experiment [5] was found to be 0.0123 µM; in experiment [6], 0.0148 µM; in experiment [7], 0.086 µM; in experiment [8], 0.098 µM.

Consider `CCCCCn1cc(C(=O)NC23CC4CC(C)(CC(C)(C4)C2)C3)c(=O)c2c(C)nn(C)c21`, for which the Emax in experiment [10] stood at 71%. Also, the concentration giving a half-maximal response (EC50) in experiment [11] was 0.045 µM. Also, in [9], the Ratio Ki was 107. Moreover, the Ki stood at 0.00983 µM in experiment [5], 0.0167 µM in experiment [6], 1.05 µM in [7] and 3.26 µM in experiment [8].
